Data published in ChEMBL document CHEMBL1145197 (J Med Chem, 2005).

How the values were obtained:
Cannabinoid receptor 1 [1] = target: T1, Cannabinoid receptor 1 (Homo sapiens, UniProt P21554); assay type: cell-based, CHO
Mus musculus = assay: In vivo effective dose to produce antagonism of CB agonist (WIN-55212) induced hypothermia in mouse
Rattus norvegicus = assay: In vivo effective dose to produce antagonism of CB agonist (CP-55940) induced hypotension in rat
Cannabinoid receptor 2 = Cannabinoid receptor 2 (Homo sapiens, UniProt P34972); assay: In vitro displacement of CP-55940 binding to human CB2 receptor expressed in CHO cells; assay type: cell-based
Sequence of Cannabinoid receptor 2 (P34972 whole entry): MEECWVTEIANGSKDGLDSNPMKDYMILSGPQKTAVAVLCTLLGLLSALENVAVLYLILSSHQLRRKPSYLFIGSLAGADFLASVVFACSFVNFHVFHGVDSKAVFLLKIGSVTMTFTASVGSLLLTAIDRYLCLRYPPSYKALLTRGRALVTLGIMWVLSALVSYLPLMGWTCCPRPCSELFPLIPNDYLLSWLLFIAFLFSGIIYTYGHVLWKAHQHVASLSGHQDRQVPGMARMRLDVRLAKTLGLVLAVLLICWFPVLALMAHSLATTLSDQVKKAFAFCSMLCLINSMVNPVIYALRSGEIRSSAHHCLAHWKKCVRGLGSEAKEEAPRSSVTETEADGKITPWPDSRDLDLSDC
Summary of the method: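 Radioligand binding on CHO cells stably expressing recombinant human CB2 receptor; affinity given as Ki (nM).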

Cannabinoid receptor 1 [2] = target: T1, Cannabinoid receptor 1; assay: In vitro cannabinoid receptor 1 antagonism of [3H]arachidonic acid release by CHO cells; assay type: functional, cell-based; conditions: read-out: pA2 (converted)
[3] = target: ATP-dependent translocase ABCB1 (Homo sapiens, UniProt P08183); assay: Membrane passage was expressed as mean percentage of compound transported from bottom to top and from top to bottom at 3 hr after adding the compound; assay type: functional
Sequence of ATP-dependent translocase ABCB1 (P08183 whole entry): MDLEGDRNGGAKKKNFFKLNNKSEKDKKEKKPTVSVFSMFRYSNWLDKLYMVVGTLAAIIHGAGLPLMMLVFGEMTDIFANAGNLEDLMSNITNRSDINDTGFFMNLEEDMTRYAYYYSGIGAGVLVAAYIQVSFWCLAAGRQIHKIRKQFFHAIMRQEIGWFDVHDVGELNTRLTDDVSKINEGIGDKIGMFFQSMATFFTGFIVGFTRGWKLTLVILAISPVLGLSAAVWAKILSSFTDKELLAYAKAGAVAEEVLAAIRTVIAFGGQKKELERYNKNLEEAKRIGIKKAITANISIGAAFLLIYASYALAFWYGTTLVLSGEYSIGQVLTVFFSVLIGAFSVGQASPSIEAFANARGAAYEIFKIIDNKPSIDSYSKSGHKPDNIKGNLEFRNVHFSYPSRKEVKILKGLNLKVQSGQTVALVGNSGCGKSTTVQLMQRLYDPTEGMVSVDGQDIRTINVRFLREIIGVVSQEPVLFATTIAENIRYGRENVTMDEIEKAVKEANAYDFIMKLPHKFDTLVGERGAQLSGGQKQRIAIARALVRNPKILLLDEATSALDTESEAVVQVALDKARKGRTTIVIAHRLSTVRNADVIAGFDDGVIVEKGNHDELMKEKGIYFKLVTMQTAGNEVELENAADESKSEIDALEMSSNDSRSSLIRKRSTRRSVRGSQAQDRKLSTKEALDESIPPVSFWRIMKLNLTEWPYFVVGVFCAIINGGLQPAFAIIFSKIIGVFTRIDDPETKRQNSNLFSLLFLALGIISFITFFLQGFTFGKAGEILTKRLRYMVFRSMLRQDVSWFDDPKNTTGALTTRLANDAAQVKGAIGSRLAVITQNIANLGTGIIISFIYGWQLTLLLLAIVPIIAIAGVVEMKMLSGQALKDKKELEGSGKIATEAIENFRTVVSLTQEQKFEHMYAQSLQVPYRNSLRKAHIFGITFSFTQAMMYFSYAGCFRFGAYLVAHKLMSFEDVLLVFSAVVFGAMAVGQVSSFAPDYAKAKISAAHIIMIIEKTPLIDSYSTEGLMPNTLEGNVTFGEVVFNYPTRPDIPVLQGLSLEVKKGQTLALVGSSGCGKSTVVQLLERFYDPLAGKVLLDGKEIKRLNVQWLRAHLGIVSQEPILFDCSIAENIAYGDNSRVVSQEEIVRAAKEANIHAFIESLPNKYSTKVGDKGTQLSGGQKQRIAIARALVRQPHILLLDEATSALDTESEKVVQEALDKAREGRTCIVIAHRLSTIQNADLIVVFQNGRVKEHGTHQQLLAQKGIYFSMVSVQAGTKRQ

P-glycoprotein (ABCB1) = P-glycoprotein (ABCB1) (Homo sapiens, UniProt P08183); assay: P-glycoprotein (Pgp) factor was expressed as the ratio ofthe bottom to top transport and top to bottom transport; assay type: functional; conditions: not told
Sequence of P-glycoprotein (ABCB1) (P08183 whole entry): as above

T1 sequence (P21554 whole entry): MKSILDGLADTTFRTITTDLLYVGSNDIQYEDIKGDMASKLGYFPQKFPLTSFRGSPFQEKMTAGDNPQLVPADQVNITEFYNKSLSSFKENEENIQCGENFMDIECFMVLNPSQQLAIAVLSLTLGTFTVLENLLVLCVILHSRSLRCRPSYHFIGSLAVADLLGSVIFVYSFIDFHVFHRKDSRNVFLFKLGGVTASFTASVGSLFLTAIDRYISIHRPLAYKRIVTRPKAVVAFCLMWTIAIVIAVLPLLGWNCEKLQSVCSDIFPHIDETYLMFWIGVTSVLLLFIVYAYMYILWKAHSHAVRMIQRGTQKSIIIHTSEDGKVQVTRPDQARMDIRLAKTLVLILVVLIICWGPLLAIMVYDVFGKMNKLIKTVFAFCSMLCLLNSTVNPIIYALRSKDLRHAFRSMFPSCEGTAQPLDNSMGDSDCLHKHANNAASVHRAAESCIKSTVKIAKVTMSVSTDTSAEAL

SMILES	Ki (Cannabinoid receptor 1 [1])	Ki (Cannabinoid receptor 2)	Kb (Cannabinoid receptor 1 [2])	LED (Mus musculus)	ED50 (Rattus norvegicus)	Transport [3]	efflux ratio (P-glycoprotein (ABCB1))
O=C(NN1CCCCC1)c1cn(-c2ccc(Cl)cc2)c(-c2ccc(Cl)cc2Cl)n1	23 nM	542 nM	–	>30 mg/kg	11.7 mg/kg	–	–
Cc1c(C(=O)N2CCC(O)CC2)nc(-c2ccc(Cl)cc2Cl)n1-c1ccc(Cl)cc1	–	3960 nM	–	–	–	–	–
Cc1c(C(=O)N[C@H]2CC[C@H](O)CC2)nc(-c2ccc(Cl)cc2Cl)n1-c1ccc(Cl)cc1	399 nM	3470 nM	50.1 nM	–	–	–	–
Cc1c(C(=O)NC2CC3CCC2C3)nc(-c2ccc(Cl)cc2Cl)n1-c1ccc(Cl)cc1 (stereo not given)	19 nM	54 nM	0.794 nM	–	–	–	–
O=C(NN1CCCCC1)c1nc(-c2ccc(Cl)cc2Cl)c(-c2ccc(Cl)cc2)s1	227 nM	5840 nM	7.94 nM	–	> 30 mg/kg	8.3%	1.7
O=C(NN1CCCCC1)c1nc(-c2ccc(Cl)cc2)c(-c2ccc(Cl)cc2Cl)s1	> 1000 nM	4670 nM	63.1 nM	–	–	–	–
Cc1c(C(=O)NCc2ccc(C(F)(F)F)cc2)nc(-c2ccc(Cl)cc2Cl)n1-c1ccc(Cl)cc1	171 nM	1980 nM	–	–	–	–	–
Cc1c(C(=O)NN2CCOCC2)nc(-c2ccc(Cl)cc2Cl)n1-c1ccc(Cl)cc1	197 nM	3300 nM	–	–	–	–	–
Cc1c(C(=O)NN2CCCCC2)nc(-c2ccc(Cl)cc2Cl)n1-c1ccc(Cl)cc1	–	608 nM	2.51 nM	10 mg/kg	2.4 mg/kg	24.2%	1.2
CCN(CC)C(=O)c1nc(-c2ccc(Cl)cc2Cl)n(-c2ccc(Cl)cc2)c1C	828 nM	2520 nM	39.8 nM	–	–	–	–
CCc1c(C(=O)NN2CCCCC2)nc(-c2ccc(Cl)cc2Cl)n1-c1ccc(Cl)cc1	14 nM	430 nM	1 nM	30 mg/kg	15.8 mg/kg	–	–
Cc1c(C(=O)NN2CCCCC2)nc(-c2ccc(Cl)cc2)n1-c1ccc(Cl)cc1Cl	403 nM	208 nM	20 nM	–	> 30 mg/kg	–	–
O=C(NN1CCCCC1)c1nc(-c2ccc(Cl)cc2)n(-c2ccc(Cl)cc2Cl)n1	382 nM	5440 nM	25.1 nM	–	–	–	–
Cl.Cl.O=C(NN1CCCCC1)c1nc(-c2ccc(Cl)cc2Cl)n(-c2ccc(Cl)cc2)n1	356 nM	3560 nM	5.01 nM	>30 mg/kg	23.6 mg/kg	28.3%	1.5
Cc1c(C(=O)NN2CCCCC2)nn(-c2ccc(Cl)cc2Cl)c1-c1ccc(Cl)cc1 [RIMONABANT]	–	–	–	3 mg/kg	3.2 mg/kg	17.2%	–

More lines, main results first:

Ki (Cannabinoid receptor 1 [1])	Ki (Cannabinoid receptor 2)	Kb (Cannabinoid receptor 1 [2])	SMILES	LED (Mus musculus)	ED50 (Rattus norvegicus)	Transport [3]	efflux ratio (P-glycoprotein (ABCB1))
29 nM	634 nM	2.51 nM	Cc1c(C(=O)NN2CCCCC2)nc(-c2ccc(Cl)cc2Cl)n1-c1ccc(C(F)(F)F)cc1	–	–	–	–
34 nM	696 nM	–	Cc1c(C(=O)N2CCc3ccccc3C2)nc(-c2ccc(Cl)cc2Cl)n1-c1ccc(Cl)cc1	–	–	–	–
60 nM	489 nM	3.16 nM	Cc1c(C(=O)NN2CCCCC2)nc(-c2ccc(Cl)cc2Cl)n1-c1ccc(Br)cc1	–	–	–	–
52 nM	765 nM	–	Cc1c(C(=O)NN2CCCCC2)nc(-c2ccc(Cl)cc2Cl)n1-c1ccc(F)cc1	–	–	–	–
106 nM	326 nM	2 nM	COc1ccc(-n2c(-c3ccc(Cl)cc3Cl)nc(C(=O)NN3CCCCC3)c2C)cc1	–	–	–	–
64 nM	505 nM	2 nM	Cc1c(C(=O)NN2CCCCCC2)nc(-c2ccc(Cl)cc2Cl)n1-c1ccc(Cl)cc1	–	–	–	–
35 nM	160 nM	0.794 nM	Cc1c(C(=O)NC2CCCCC2)nc(-c2ccc(Cl)cc2Cl)n1-c1ccc(Cl)cc1	–	–	–	–
35 nM	349 nM	–	Cc1c(C(=O)NC2CCCCCC2)nc(-c2ccc(Cl)cc2Cl)n1-c1ccc(Cl)cc1	–	–	–	–
36 nM	906 nM	1.26 nM	O=C(NN1CCCCC1)c1nc(-c2ccc(Cl)cc2Cl)n(-c2ccc(Cl)cc2)c1CF	–	–	–	–
94 nM	815 nM	2.51 nM	Cc1c(C(=O)OC(C)(C)C)nc(-c2ccc(Cl)cc2Cl)n1-c1ccc(Cl)cc1	–	–	–	–
333 nM	242 nM	6.31 nM	Cc1c(C(=O)NOC(C)(C)C)nc(-c2ccc(Cl)cc2Cl)n1-c1ccc(Cl)cc1	–	–	–	–
33 nM	357 nM	–	Cc1c(C(=O)NC2CCCC2)nc(-c2ccc(Cl)cc2Cl)n1-c1ccc(Cl)cc1	–	–	–	–
–	758 nM	–	Cc1c(C(=O)NN2CCCCC2)nc(-c2ccc(Cl)cc2Cl)n1-c1ccc(Cl)cn1	–	–	–	–
30 nM	1590 nM	–	N#Cc1c(C(=O)NN2CCCCC2)nc(-c2ccc(Cl)cc2Cl)n1-c1ccc(Cl)cc1	–	–	–	–
27 nM	774 nM	–	Cc1c(C(=O)NN2CCCC2)nc(-c2ccc(Cl)cc2Cl)n1-c1ccc(Cl)cc1	–	–	–	–
40 nM	1410 nM	–	Cc1c(C(=O)NN2CC3CCCC3C2)nc(-c2ccc(Cl)cc2Cl)n1-c1ccc(Cl)cc1 (stereo not given)	–	–	–	–
23 nM	746 nM	3.98 nM	O=C(NN1CCCCC1)c1nc(-c2ccc(Cl)cc2Cl)n(-c2ccc(Cl)cc2)c1Br	–	–	–	–
27 nM	823 nM	3.16 nM	O=C(NN1CCCCC1)c1nc(-c2ccc(Cl)cc2Cl)n(-c2ccc(Cl)cc2)c1Cl	–	–	–	–
